Laboratory results taken from ChEMBL document CHEMBL1147849, “Synthesis and recognition of novel isonucleoside triphosphates by DNA polymerases” (Bioorg Med Chem, 2007).
The source made the active and inactive calls. The calls are words filed in the database; no cut-off is given here.

Assays:
Thermus aquaticus = test: Inhibition of Thermus acquaticus DNA polymerase-mediated DNA synthesis assessed as DNA chain termination
Procedure, shortened: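 Taq polymerase primer extension: 25-mer template (A, T, G or C at the first target site) and 5′-FITC 17-mer primer, 20 pmol each. Buffer was 50 mM KCl, 10 mM Tris–HCl pH 9.0, 1.5 mM MgCl₂, 0.1% Triton X-100. Triphosphate or dNTPs 1 nmol each, 2 U enzyme, 50 °C for 1.5 h. Read-out by denaturing polyacrylamide gel electrophoresis.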

[1] = Inhibition of 9 Nm DNA polymerase-mediated DNA synthesis assessed as DNA chain termination
Procedure, shortened: (§1)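 25-mer template (four variants, each with A, T, G or C at the first target site) annealed to a 5′-FITC 17-mer primer, 20 pmol each. Annealing was done by cooling quickly from 90 to 0 °C in buffer: 10 mM KCl, 10 mM (NH₄)₂SO₄, 20 mM Tris–HCl pH 8.8, 2 mM MgSO₄, 0.1% Triton X-100. Reactions held triphosphate or dNTPs (1 nmol each) and 2 U polymerase, 50 °C, 1.5 h. Products were resolved by denaturing PAGE.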

[2] = Inhibition of Vent(exo-) DNA polymerase-mediated DNA synthesis assessed as DNA chain termination; procedure, shortened: as §1
[3] = Inhibition of Deep Vent(exo-) DNA polymerase-mediated DNA synthesis assessed as DNA chain termination; procedure, shortened: as §1
[4] = Inhibition of Therminator DNA polymerase-mediated DNA synthesis assessed as DNA chain termination; procedure, shortened: as §1
[5] = Ratio of Vmax to Km for 9 Nm DNA polymerase
Procedure, shortened: (§2)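 Kinetics with 9°N DNA polymerase at 0.01 U/µL in the supplier's buffer. Primer was annealed to template 2 (T at the target site), 2 µM primer–template complex, with varying concentrations of dATP or the isonucleoside triphosphate.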

[6] = Activity of 9 Nm DNA polymerase enzyme; procedure, shortened: as §2

Activity (Thermus aquaticus) | Activity [1] | Structure (SMILES) | further results
Active | inactive | Nc1ncnc2c1ncn2[C@@H]1CO[C@H](COP(=O)(O)OP(=O)(O)OP(=O)(O)O)[C@H]1O | Activity [2]: inactive; Activity [3]: Active; Activity [4]: inactive
– | – | Nc1ncnc2c1ncn2[C@H]1C[C@H](O)[C@@H](COP(=O)(O)OP(=O)(O)OP(=O)(O)O)O1 | Vmax/Km [5]: 8.63e+06 M⁻¹; Km [6]: 0.78 µM; Vmax [6]: 6.73 %/min
Active | Active | Cc1cn([C@H]2CO[C@@H](CCOP(=O)(O)OP(=O)(O)OP(=O)(O)O)[C@@H]2O)c(=O)[nH]c1=O | –
Active | Active | C=CCOC[C@@H]1O[C@@H](COP(=O)(O)OP(=O)(O)OP(=O)(O)O)[C@H](O)[C@H]1n1cc(C)c(=O)[nH]c1=O | –
Active | Active | Nc1ccn([C@H]2CO[C@@H](CCOP(=O)(O)OP(=O)(O)OP(=O)(O)O)[C@@H]2O)c(=O)n1 | –
Active | Active | Nc1nc2c(ncn2[C@H]2CO[C@@H](CCOP(=O)(O)OP(=O)(O)OP(=O)(O)O)[C@@H]2O)c(=O)[nH]1 | –
